Source: paper PMC8903082 (Journal of medicinal chemistry, 2020)

Key:
red blood cells of mice = experiment: Hemolytic assay; assay type: cell-based; details: 37 °C, 1 h, testing range up to 250 μg/mL
MRSA [1] = experiment: Drug resistance study; assay type: cell-based, Staphylococcus aureus; details: 13 passages
E. coli [2] = experiment: Time-kill study, E. coli; assay type: cell-based, Escherichia coli; details: concentrations of 24 and 48 μg/mL
In short: (§1)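 Overnight TSB cultures (37 °C, shaking) were subcultured 6 h to mid-log phase. Suspensions at 10^6 CFU/mL were exposed to the test compound at 37 °C for 10, 30, 60 and 120 min (E. coli 12, 24, 48 μg/mL; MRSA 6, 12, 24, 48 μg/mL). Untreated bacteria served as controls. Samples were diluted (MRSA 10^2-fold, E. coli 10^4-fold) and plated on TSB agar for 20 h at 37 °C. Colonies were counted against time. Three repeats.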

E. coli [3] = experiment: Membrane depolarization study, DiSC3; assay type: cell-based, Escherichia coli; details: 0.5 ×, 1 ×, 2 × and 4 × MIC
MRSA [4] = assay type: cell-based, Staphylococcus aureus; details: not told
MRSA [5] = experiment: Time-kill study, MRSA; assay type: cell-based, Staphylococcus aureus; details: concentrations of 24 and 48 μg/mL
In short: as §1

E. coli [6] = experiment: Fluorescence microscopy; assay type: cell-based, Escherichia coli; details: 2 × MIC, 2 h
[7] = test system: E. coli biofilm formation; experiment: Biofilm prevention study; assay type: cell-based; details: Escherichia coli, 48 h, read-out: Inhibition of E. coli biofilm formation
MRSA [8] = experiment: Fluorescence microscopy; assay type: cell-based, Staphylococcus aureus; details: 2 × MIC, 2 h
E. coli [9] = experiment: Inner membrane permeabilization; assay type: cell-based, Escherichia coli; details: 2-fold MIC
In short: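 Mid-log E. coli was pelleted at 1000g, washed three times and resuspended to 10^6 CFU/mL in 5 mM HEPES/5 mM glucose (1:1). It was mixed with PI from a 10 μM solution. Fluorescence (ex 535, em 617 nm) was read every 2 min for about 8 min. The test compound was then added and reading continued for 12 min. The negative control received water. Three repeats.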

MRSA [10] = experiment: TEM study, MRSA; assay type: cell-based, Staphylococcus aureus; details: 6 μg/mL, 2 h
In short: (§2)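 Cells were prepared at 10^6 CFU/mL as for MIC testing and treated with the test compound for 2 h at 37 °C; untreated controls ran alongside. Cells were pelleted, washed three times in PBS and resuspended in deionised water. They were dropped on grids, blotted, dried 30 s at 50 °C under vacuum, and imaged by TEM at 60 kV.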

E. coli [11] = experiment: TEM study, E. coli; assay type: cell-based, Escherichia coli; details: 12 μg/mL, 2 h
In short: as §2

CCCCCCCCCC(=O)N[C@@H](Cc1ccccc1)CN1CC(=O)N(c2ccc(N3CN(C[C@H](Cc4ccccc4)NC(=O)CCCCCCCCC)CC3=O)cc2)C1 [Compound 10, N,N'-((2S,2'S)-(1,4-Phenylenebis(4-oxoimidazolidine-3,1-diyl))-bis(3-phenylpropane-1,2-diyl))bis(decanamide)]
Hemolysis (HC50) (red blood cells of mice): >250 µg/mL

NCCCC(=O)N[C@@H](Cc1ccccc1)CN1CC(=O)N(c2ccc(N3CN(C[C@H](Cc4ccccc4)NC(=O)CCCN)CC3=O)cc2)C1 [Compound 9, N,N'-((2S,2'S)-(1,4-Phenylenebis(4-oxoimidazolidine-3,1-diyl))-bis(3-phenylpropane-1,2-diyl))bis(4-aminobutanamide)]
Hemolysis (HC50) (red blood cells of mice): >250 µg/mL

CCCCCCCC(=O)N[C@@H](CCCCN)CN1CC(=O)N(c2ccc(N3CN(C[C@H](CCCCN)NC(=O)CCCCCCC)CC3=O)cc2)C1 [Compound 2, N,N'-((2S,2'S)-(1,4-Phenylenebis(4-oxoimidazolidine-3,1-diyl))-bis(6-aminohexane-1,2-diyl))dioctan amide]
Hemolysis (HC50) (red blood cells of mice): >250 µg/mL

CCn1cc(C(=O)O)c(=O)c2cc(F)c(N3CCNCC3)cc21 [norfloxacin, reference compound]
Fold increase in MIC toward MRSA (MRSA [1]): more than 22 fold

CCCCCC(=O)N[C@@H](CCCCN)CN1CC(=O)N(c2ccc(N3CN(C[C@H](CCCCN)NC(=O)CCCCC)CC3=O)cc2)C1 [Compound 1, N,N'-((2S,2'S)-(1,4-Phenylenebis(4-oxoimidazolidine-3,1-diyl))-bis(6-aminohexane-1,2-diyl))dihexan amide]
Hemolysis (HC50) (red blood cells of mice): >250 µg/mL

CCCCCCCCCC(=O)N[C@@H](CCCCN)CN1CC(=O)N(c2ccc(N3CN(C[C@H](CCCCN)NC(=O)CCCCCCCCC)CC3=O)cc2)C1 [Compound 3, N,N'-((2S,2'S)-(1,4-Phenylenebis(4-oxoimidazolidine-3,1-diyl))-bis(6-aminohexane-1,2-diyl))bis(decanamide)]
Time required for eradicating E. coli (E. coli [2]): 30 min
Membrane depolarization, DiSC3(5) fluorescence intensity (E. coli [3]): increase in a concentration-dependent manner
Inner membrane permeabilization of MRSA (PI fluorescence) (MRSA [4]): permeabilized fast
Time to thoroughly eliminate MRSA (MRSA [5]): ≤ 60 min
DAPI/PI staining of E. coli (membrane integrity) (E. coli [6]): blue and red fluorescence were all observed
inhibition at 3 µg/mL [7]: > 55%
Fold increase in MIC toward MRSA (MRSA [1]): remained almost unchanged
DAPI/PI staining of MRSA (membrane integrity) (MRSA [8]): blue and red fluorescence were all observed
Inner membrane permeabilization of E. coli (PI fluorescence) (E. coli [9]): permeabilized fast
Cell membrane morphology of MRSA (TEM) (MRSA [10]): their membrane was all dispersed
Hemolysis (HC50) (red blood cells of mice): >250 µg/mL
Cell membrane morphology of E. coli (TEM) (E. coli [11]): their membrane was all dispersed

CCCCCCCCCC(=O)N[C@@H](CCCCN)CNCC(=O)Nc1ccc(NC(=O)CNC[C@H](CCCCN)NC(=O)CCCCCCCCC)cc1 [Compound 11, N,N'-((2S,2'S)-(((1,4-Phenylenebis(azanediyl))bis(2-oxoethane-2,1-diyl))bis(azanediyl))bis(6-aminohexane-1,2-diyl))bis-(decanamide)]
Hemolysis (HC50) (red blood cells of mice): >250 µg/mL

CCCCCCCCCCCC(=O)N[C@@H](CCCCN)CN1CC(=O)N(c2ccc(N3CN(C[C@H](CCCCN)NC(=O)CCCCCCCCCCC)CC3=O)cc2)C1 [Compound 4, N,N'-((2S,2'S)-(1,4-Phenylenebis(4-oxoimidazolidine-3,1-diyl))-bis(6-aminohexane-1,2-diyl))didodecanamide]
Hemolysis (HC50) (red blood cells of mice): >250 µg/mL

NCCCC[C@@H](CN1CC(=O)N(c2ccc(N3CN(C[C@H](CCCCN)NC(=O)CC45C[C@H]6C[C@@H](C4)C[C@@H](C5)C6)CC3=O)cc2)C1)NC(=O)CC12C[C@H]3C[C@@H](C1)C[C@@H](C2)C3 [Compound 7, N,N'-((2S,2'S)-(1,4-Phenylenebis(4-oxoimidazolidine-3,1-diyl))-bis(6-aminohexane-1,2-diyl))bis(2-((3S,5S,7S)-adamantan-1-yl)-acetamide)]
Hemolysis (HC50) (red blood cells of mice): >250 µg/mL

CCCCCCCCCCCCCC(=O)N[C@@H](CCCCN)CN1CC(=O)N(c2ccc(N3CN(C[C@H](CCCCN)NC(=O)CCCCCCCCCCCCC)CC3=O)cc2)C1 [Compound 5, N,N'-((2S,2'S)-(1,4-Phenylenebis(4-oxoimidazolidine-3,1-diyl))-bis(6-aminohexane-1,2-diyl))ditetradecanamide]
Hemolysis (HC50) (red blood cells of mice): >250 µg/mL

NCCCC[C@@H](CN1CC(=O)N(c2ccc(N3CN(C[C@H](CCCCN)NC(=O)Cc4ccc5ccccc5c4)CC3=O)cc2)C1)NC(=O)Cc1ccc2ccccc2c1 [Compound 8, N,N'-((2S,2'S)-(1,4-Phenylenebis(4-oxoimidazolidine-3,1-diyl))-bis(6-aminohexane-1,2-diyl))bis(2-(naphthalen-2-yl)acetamide)]
Hemolysis (HC50) (red blood cells of mice): >250 µg/mL

CCCCCCCCCCCCCCCC(=O)N[C@@H](CCCCN)CN1CC(=O)N(c2ccc(N3CN(C[C@H](CCCCN)NC(=O)CCCCCCCCCCCCCCC)CC3=O)cc2)C1 [Compound 6, N,N'-((2S,2'S)-(1,4-Phenylenebis(4-oxoimidazolidine-3,1-diyl))-bis(6-aminohexane-1,2-diyl))dipalmitamide]
Hemolysis (HC50) (red blood cells of mice): >250 µg/mL
